This is an account of results in ChEMBL document CHEMBL4622964, “Designing Dihydrofolate Reductase Inhibitors as X-ray Radiosensitizers to Reverse Radioresistance of Cervical Cancer” (ACS Med Chem Lett, 2020).

Structures are written as SMILES. Active and inactive are the calls of the source. No cut-off for these calls is given here.

The subject of data set [1] is HeLa. In words: Induction of ROS generation in human HeLa cells in presence of 4 Gy X-ray irradiation by DHE fluorescent dye based microplate reader analysis (reference value: 150%). The format is functional.
Data set [2] concerns HeLa. The data set is described as follows: Inhibition of cell migration in human HeLa cells assessed as reduction in migration velocity at 1 uM after 24 hrs by phase contrast microscopic analysis. The format is functional, cell-based. The gist of the method:
(§1)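 Wound-healing scratch assay on HeLa monolayers, compound with or without 4 Gy X-rays; wound closure recorded by phase-contrast microscopy at set times; migrated cells counted manually; mean ± SD of three independent experiments.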

The subject of data set [3] is HeLa. In words: Antimigratory activity in human HeLa cells assessed as inhibition of cell migration at 1 uM after 24 hrs in presence of 4 Gy irradiation by wound healing assay (reference value: 35%). The class given is functional. As to conditions: light or radiation study, read-out: INH. The gist of the method:
(§2)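 Wound-healing scratch assay in HeLa cells. Cells were treated without or with 4 Gy X-rays, and wound closure was imaged by phase-contrast microscopy at the indicated times. Migrated cells were counted manually. Mean ± SD of three independent experiments.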

Data set [4] in a line: Toxicity in BALB/c mouse xenografted with human HeLa cells assessed as liver damage at 4 mg/kg, iv administered for every 3 days for 21 days and measured after 24 hrs post last dose in presence of 4 Gy X-ray irradiation by H and E staining based light microscopic analysis. The format is organism-based. As to conditions: in vivo. The gist of the method:
(§3)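 HeLa-tumor-bearing nude mice dosed at 4 mg/kg iv every 3 days for 21 days, alone or with X-rays; euthanized 24 h after last injection; heart, liver, lungs, kidneys and spleen sectioned and stained with H&E.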

The subject of data set [5] is HeLa. In words: Induction of apoptosis in human HeLa cells assessed as caspase-3 activation at 1 uM using Ac-DEVD-AMC as substrate after 12 hrs by fluorescence based assay relative to control. The format is functional. In short, it runs like this: (§4)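 Caspase-3 and caspase-8 activities were measured in HeLa cells after 12 h at 1 μM, without or with 4 Gy X-rays. Mean ± SD of three independent experiments.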

Data set [6] is described as follows: Toxicity in BALB/c mouse xenografted with human HeLa cells assessed as body weight loss at 4 mg/kg, iv administered for every 3 days and measured after 21 days. The format is organism-based. Conditions: in vivo, 504 h. The gist of the method:
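HeLa-tumor-bearing nude mice given compound at 4 mg/kg by tail-vein injection every 3 days, alone or with X-rays; body weight recorded across 21 days.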

Data set [7] has as its system HeLa. The data set is described as follows: Induction of apoptosis in human HeLa cells assessed as caspase-8 activation at 1 uM using […] as substrate after 12 hrs by fluorescence based assay relative to control. The class given is functional. In short, it runs like this:
as §4

In data set [8] the test system is HeLa. The data set is described as follows: Antiproliferative activity against human HeLa cells assessed as reduction in cell viability preincubated for 12 hrs followed by 4 Gy irradiation and measured after 60 hrs by MTT assay. The class given is functional, cell-based. As to conditions: light or radiation study. The gist of the method:
(§5)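 MTT viability assay in HeLa cancer cells, with the test agent alone (0 Gy) or combined with 4 Gy X-rays. IC50 values are in μM. Sensitivity enhancement ratio = IC50(0 Gy)/IC50(4 Gy).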

Data set [9] deals with HeLa. In words: Induction of cell cycle arrest in human HeLa cells assessed as accumulation at SubG1 phase at 1 uM after 48 hrs in presence of 4 Gy X-ray radiation by propidium iodide staining based flow cytometric analysis (reference value: […]). The format is functional.
Data set [10] relates to HeLa. The data set is described as follows: Induction of reactive oxygen species generation in human HeLa cells incubated with DHE for 30 mins and measured up to 30 mins in presence of 4 Gy X-ray radiation by fluorescence microscopic analysis. The class given is functional, cell-based. The gist of the method: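 HeLa cells pretreated with compound, with or without 4 Gy X-rays, then incubated with dihydroethidium for 30 min; red superoxide-derived fluorescence imaged by fluorescence microscopy, with observation continued over a further 30 min.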

The nature of data set [11]: Toxicity in BALB/c mouse xenografted with human HeLa cells assessed as kidney damage by measuring effect on BUN level at 4 mg/kg, iv administered every 3 days for 21 days. The class given is organism-based. Conditions: in vivo. In short, it runs like this: (§6)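 HeLa xenograft nude mice dosed at 4 mg/kg iv every 3 days over 21 days, alone or with X-rays; blood collected 24 h after last injection for serum biochemistry: ALT, AST (liver), BUN and uric acid (kidney).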

Data set [12] relates to HeLa. In words: Induction of cell cycle arrest in human HeLa cells assessed as accumulation at S phase at 1 uM after 48 hrs by propidium iodide staining based flow cytometric analysis (reference value: 41.6%). The format is functional.
Data set [13] in a line: Toxicity in BALB/c mouse xenografted with human HeLa cells assessed as spleen damage at 4 mg/kg, iv administered for every 3 days for 21 days and measured after 24 hrs post last dose by H and E staining based light microscopic analysis. The format is organism-based. As to conditions: in vivo. In short, it runs like this: as §3
Data set [14] deals with HeLa. In words: Induction of cell cycle arrest in human HeLa cells assessed as accumulation at S phase at 1 uM after 48 hrs in presence of 4 Gy X-ray radiation by propidium iodide staining based flow cytometric analysis (reference value: 31%). The format is functional.
The nature of data set [15]: Drug localization in lysosome of human HeLa cells at 20 uM after 4 hrs by LysoTracker/DAPI staining based fluorescence microscopic analysis. The format is ADME, subcellular. In short, it runs like this:
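HeLa cells pretreated with 20 μM compound; LysoTracker added 2 h and DAPI 30 min before each time point; compound green fluorescence (emission about 510 nm) overlaid with lysosome (red) and nucleus under fluorescence microscope.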

Data set [16] has as its system HeLa. In words: Inhibition of cell migration in human HeLa cells assessed as reduction in spreading rate at 1 uM after 24 hrs in presence of 4 Gy X-ray irradiation by phase contrast microscopic analysis. The format is functional, cell-based. The gist of the method: as §1
The nature of data set [17]: Toxicity in BALB/c mouse xenografted with human HeLa cells assessed as liver damage by measuring effect on ALT level at 4 mg/kg, iv administered every 3 days for 21 days in presence of 4 Gy X-ray irradiation. The format is organism-based. Conditions: in vivo. In short, it runs like this:
as §6

For data set [18], the system named is HeLa. In words: Antimigratory activity in human HeLa cells assessed as inhibition of cell migration at 1 uM after 24 hrs by wound healing assay relative to control. The format is functional. As to conditions: read-out: INH. The gist of the method: as §2
Data set [19] in a line: Safety index, ratio of IC50 for cytotoxicity against human Ect1/E6E7 cells assessed as reduction in cell viability in presence of 4 Gy irradiation by MTT assay to antiproliferative activity against human HeLa cells assessed as reduction in cell viability preincubated for 12 hrs followed by 4 Gy irradiation and measured after 60 hrs by MTT assay. The class given is toxicity, cell-based. Conditions: Ect1/E6E7 cells versus HeLa cells, read-out: Ratio IC50. The gist of the method:
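MTT viability assay on Ect1/E6E7 normal ectocervical cells and HeLa cells, with 0 or 4 Gy X-rays. SER = IC50(0 Gy)/IC50(4 Gy) in the same line; safe index SI4 = IC50 Ect1/E6E7 + 4 Gy divided by IC50 HeLa + 4 Gy.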

For data set [20], the system named is HeLa. In words: Induction of cell cycle arrest in human HeLa cells assessed as accumulation at SubG1 phase at 1 uM after 48 hrs by propidium iodide staining based flow cytometric analysis (reference value: 0.8%). The class given is functional.
The nature of data set [21]: Toxicity in BALB/c mouse xenografted with human HeLa cells assessed as kidney damage by measuring effect on uric acid level at 4 mg/kg, iv administered every 3 days for 21 days in presence of 4 Gy X-ray irradiation. The format is organism-based. As to conditions: in vivo. The gist of the method: as §6
The subject of data set [22] is HeLa. The data set is described as follows: Antiproliferative activity against human HeLa cells assessed as reduction in cell viability incubated for 12 hrs by MTT assay. The class given is functional, cell-based. In short, it runs like this: as §5
Data set [23] is described as follows: Toxicity in BALB/c mouse xenografted with human HeLa cells assessed as lung damage at 4 mg/kg, iv administered for every 3 days for 21 days and measured after 24 hrs post last dose by H and E staining based light microscopic analysis. The format is organism-based. As to conditions: in vivo. In short, it runs like this: as §3

As for `Nc1nc(N)c2nc3c(nc2n1)-c1cccc2cccc-3c12`, the Activity with HeLa [1] is recorded as 205%; in [4], “Non-Toxic”; in the data set on HeLa [5] it was 121%; in data set [6] it was “Non-Toxic”; in the data set with HeLa [7] it was 110%; in the data set on HeLa [9], 30.2%. Further, the Activity entry in data set [11] is on record as “Non-Toxic”; with HeLa [12] it was 29.2%; in data set [13] it was “Non-Toxic”; with HeLa [14] it was 16.1%; in data set [17] it was “Non-Toxic”; in the data set with HeLa [20] it was 6.9%. Also, the Activity result in data set [21] and in [23] was “Non-Toxic” each time. The inhibition entry in the data set with HeLa [2] and in the data set with HeLa [16] was “Active” in each case. For the same compound, the inhibition at 1 µM in the data set with HeLa [3] worked out at 81%; in the data set with HeLa [18] it was 46%. The IC50 came to 0.64 µM in the data set with HeLa [8] and 2.1 µM in the data set on HeLa [22]. Also, the result in the data set with HeLa [10] was Active. Further, the Drug uptake result in [15] is listed as “Active”. Further, the selectivity ratio at 60 h in data set [19] was found to be 4.8.
